Source: PubChem BioAssay
GSIS activator: GLuc luminescence reporter in INS-1E cells, primary screen for activators of glucose-dependent secretion of insulin | AID 743287 | hit rate 0.61% among 370,000 | activation, % at 16.6 µM | INS-1E GLuc reporter insulin secretion, 2-3 h;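 active = lowest replicate activation of at least 40%, so every replicate reaches that level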;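 note: 0% = median of neutral control wells and 100% = median of IBMX positive control wells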
RAD54 branch: blocks human RAD54 Holliday junction branch migration; Q92698; FAM/BHQ fluorescence; inhibition, % at 10.4 µM; hit rate 0.14% among 360,000;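 active = mean normalized replicate activity at least 40 and at least half of replicates scoring 40 or more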;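 note: 0% = median of neutral control wells and 100% = median of positive control wells; inhibitors cause a drop in the FAM fluorescence signal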
RAD52 inh: blocks human RAD52 DNA annealing. P43351. recombinant RAD52 DNA annealing, FRET fluorescence. inhibition, % at 18.7 µM. hit rate 0.46% among 360,000;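 active = every replicate showing at least 50% inhibition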
Target sequence (P43351 whole entry, looked up): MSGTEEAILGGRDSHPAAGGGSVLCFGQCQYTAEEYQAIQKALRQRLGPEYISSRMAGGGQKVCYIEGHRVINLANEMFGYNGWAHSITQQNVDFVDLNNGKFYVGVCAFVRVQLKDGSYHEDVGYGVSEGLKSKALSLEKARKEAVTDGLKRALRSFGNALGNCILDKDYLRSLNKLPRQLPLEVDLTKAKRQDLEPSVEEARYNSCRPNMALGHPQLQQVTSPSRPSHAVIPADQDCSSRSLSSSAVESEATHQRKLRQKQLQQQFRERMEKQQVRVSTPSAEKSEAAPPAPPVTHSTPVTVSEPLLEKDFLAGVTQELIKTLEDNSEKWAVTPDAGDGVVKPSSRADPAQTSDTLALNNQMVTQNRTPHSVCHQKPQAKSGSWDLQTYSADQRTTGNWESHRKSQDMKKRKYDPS
AF4-AF9 inh: MLL-AF4/AF9 protein interaction inhibition; P42568; AlphaScreen, biotin-AF4 peptide binding to FLAG-AF9; inhibition, % at 10 µM; hit rate 0.47% among 350,000; AID 651704;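 active = every replicate reaching a set inhibition limit, whatever the replicate mean, cut at about 25% in these data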;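 note: 0% = plate neutral control median and 100% = total signal loss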
S100A4 MyoIIA: S100A4-myosin IIA interaction inhibition | S100A4/TAMRA-MyoIIA peptide fluorescence polarization | inhibition, % at 10.7 µM | hit rate 0.14% among 360,000 | AID 652163;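 active = mean inhibition of at least 70% across replicates, with every replicate also reaching that level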
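assay system = human S100A4 monomer with TAMRA-labelled myosin IIA peptide | also added = labelled myosin peptide probe, 5 nM | incubation = 5 min between mix addition and reading | control set = DMSO and TFP controls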
* = called active by the depositor; · = not tested or not shown. This is a sample that favours compounds with a hit; in the whole collection about 1.3% have one here.

SMILES	GSIS activator	RAD54 branch	RAD52 inh	AF4-AF9 inh	S100A4 MyoIIA
CC(C)CCC(O)(CCC(C)C)C(=O)NN1CCCCC1	49*	·	·	·	·
COc1ccc(CNC(=O)c2cnn3c(C(F)F)cc(C)nc23)cc1	80*	-6	·	·	·
O=[N+]([O-])c1ccc(S(=O)Cc2ccccc2)c([N+](=O)[O-])c1 (centres undefined)	117*	·	-5	0	-1
O=C(C[C@H]1C=C[C@H](NS(=O)(=O)c2ccc(F)cc2)[C@@H](CO)O1)NC1CCC1	28	-6	-3	-5	3
COc1ccc(CCCCCCOCc2ccccc2)cc1	-7	-13	-19	0	1
C[C@H]1CN([C@@H](C)CO)C(=O)c2cccc(NS(=O)(=O)c3ccccc3)c2O[C@H]1CN(C)C(=O)Nc1ccc(F)cc1	-9	-8	-2	0	-30
Cc1ccccc1S(=O)(=O)NCC[C@H]1CC[C@H](NC(=O)C2CCC2)[C@H](CO)O1	9	-8	·	2	102*
O=S(=O)(N1CCOCC1)n1c(Cc2ccccc2)nc2ccccc21	49*	-8	·	·	·
CCc1nc(N)nc(N)c1-c1ccc(Cl)c(N=[N+]=[N-])c1	50*	·	-7	0	-6
CCOc1ccc2oc(C(=O)N(C)CCc3ccc(OC)c(OC)c3)c(C)c2c1	50*	5	-11	-4	4
CCOC(=O)C1=C(COC(=O)c2cccs2)NC(=O)NC1C (centres undefined)	59*	2	-8	14	-5
S=c1[nH]nc(-c2cccnc2)n1/N=C/c1ccc(Br)s1	-14	2	·	·	·
C[C@@H]1CN([C@H](C)CO)C(=O)c2cccc(NS(=O)(=O)c3ccccc3)c2O[C@@H]1CN(C)Cc1ccc(Oc2ccccc2)cc1	-15	-3	4	-1	3
CN(C)c1nc(=NCc2cccs2)ss1	72*	·	-16	-13	21
CCSc1nnc(-c2cccnc2)n1-c1ccc(C)c(Cl)c1	64*	1	-10	7	1
CN(Cc1cn(-c2ccccc2)nc1-c1ccc2c(c1)OCO2)Cc1nccn1C	13	-9	-9	33*	-1
O=C(C[C@@H]1CC[C@H]2[C@@H](COC[C@@H](O)CN2CC2CCCC2)O1)NCC1CC1	11	·	-5	-5	27
C[C@H]1CN([C@@H](C)CO)C(=O)Cc2cc(N(C)C)ccc2O[C@H]1CN(C)Cc1ccc(Oc2ccccc2)cc1	-7	-20	6	48*	4
C[C@H]1CN([C@@H](C)CO)S(=O)(=O)c2ccc(-c3ccncc3)cc2O[C@@H]1CN(C)C	17	-3	5	1	13
CC(C)C#Cc1ccc([C@@H]2[C@H](CO)N3CCCCN(S(=O)(=O)Cc4ccccc4)C[C@@H]23)cc1	-25	8	-2	4	0
FC(F)C(F)(F)Oc1cccc(Nc2nccn3c(-c4cccc5cccnc45)cnc23)c1	-4	1	-226	0	1
CCCNC(=O)c1ccccc1NC(=O)COc1ccc(OC)cc1	57*	-12	·	·	·
CO[C@H]1CN(C)C(=O)c2ccc(NC(=O)Nc3cccc(Cl)c3)cc2OC[C@@H](C)N(C(=O)Nc2c(C)noc2C)C[C@@H]1C	-12	-6	-7	4	-8
Cn1c(CO)c(-c2ccccc2)c2cc([N+](=O)[O-])ccc21	·	2	·	·	·
CCCNC(=O)N1[C@@H]2c3ccc(-c4ccccc4OC)c(=O)n3C[C@@H]2[C@@H](CO)[C@@H]1C(=O)NC1CCC1	2	15	5	2	116*
SMILES	GSIS activator	RAD54 branch	RAD52 inh	AF4-AF9 inh	S100A4 MyoIIA
O=C(c1cccc(F)c1)N1CC2(C1)[C@@H](c1ccccc1)[C@H](CO)N2Cc1ccccn1	6	·	-35	1	-2
Nc1ncnc2c1ncn2C1OC(C(=O)NC2CC2)C(O)C1O (centres undefined)	10	-9	-1	48*	1
CC(C)NC(=O)N(C)C[C@@H]1OCCCC[C@@H](C)Oc2ccc(NS(=O)(=O)c3ccc(F)cc3)cc2C(=O)N([C@H](C)CO)C[C@H]1C	2	-2	-19	-3	-1
O=C(CSc1nnc(SCc2ccc(Cl)cc2)s1)N/N=C/c1c[nH]c2ccccc12	96*	·	·	·	·
COc1ccc(C(=O)NCC(=O)OCC(=O)NC2CCCCCC2)cc1OC	65*	-2	-1	-1	-11
C[C@H]1CN([C@@H](C)CO)C(=O)c2cc(NC(=O)C3CCCCC3)ccc2O[C@H]1CN(C)C(=O)NC1CCCCC1	5	0	-2	-10	-26
C/C(Cl)=C\Cn1c(N2CCCC2)nc2c1c(=O)[nH]c(=O)n2C	49*	-4	·	·	·
